# S1P4 ag: human S1P4 receptor agonism. O95977. S1P4-expressing cell line, agonist reporter assay. activation, % at 4.98 µM. hit rate 0.35% among 220,000. AID 1509; in the data active = activation above about 11%
# NPY Y1 blocker: blocks the human neuropeptide Y Y1 receptor. P25929. inhibition, % at 3.6 µM. hit rate 1% among 200,000. HEK293-CNG Y1 cells, membrane potential fluorescence; NPY at EC95, then isoproterenol;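 active = inhibition above the campaign mean inhibition of all tested compounds plus 3 SD, cut at about 20% in these data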
#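 Test system – HEK293 Y1/CNG channel cell line · Also added – NPY agonist 25 nM, then isoproterenol 1 µM plus Ro 20-1724 25 µM · Compound dosing – one concentration, 3.6 µM, in 0.4% DMSO · Schedule – compound incubation 1 h at room temperature, readout 45 min post-stimulation · Technique – fluorescence, membrane potential probe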
# NPY-Y2 PAM-ag: human NPY-Y2 potentiation or agonism, primary screen | cells expressing NPY-Y2, potentiator/agonist read-out | P49146 | AID 1359 | hit rate 0.45% among 220,000 | activation, % at 3.6 µM; in the data active = activation above about 27%;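 also: cells stimulated with NPY near EC25 plus isoproterenol at EC100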
# Target sequence (P49146 whole entry, looked up): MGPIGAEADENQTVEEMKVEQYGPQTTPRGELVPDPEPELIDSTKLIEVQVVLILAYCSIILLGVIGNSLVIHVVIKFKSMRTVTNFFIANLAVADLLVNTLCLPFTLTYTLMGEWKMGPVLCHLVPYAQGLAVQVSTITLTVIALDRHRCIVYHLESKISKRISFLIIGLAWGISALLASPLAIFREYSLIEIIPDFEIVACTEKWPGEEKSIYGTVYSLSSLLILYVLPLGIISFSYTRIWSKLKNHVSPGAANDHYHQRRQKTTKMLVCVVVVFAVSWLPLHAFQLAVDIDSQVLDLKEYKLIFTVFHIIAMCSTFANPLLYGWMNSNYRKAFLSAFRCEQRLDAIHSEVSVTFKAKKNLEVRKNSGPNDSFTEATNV
# NPY Y2 blocker: blocks the human neuropeptide Y Y2 receptor | inhibition, % at 2.7 µM | hit rate 0.99% among 140,000 | NPY-Y2 expressing cells, antagonist mode; in the data active = inhibition above about 17%
# NPY-Y1 PAM-ag: potentiators or agonists of human neuropeptide Y receptor Y1. hit rate 0.37% among 220,000. activation, % at 3.6 µM. NPY-Y1 expressing cells, potentiator/agonist activation. AID 1304. P25929; in the data active = activation above about 33%, passing the limit was not always enough;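 also: cells stimulated with NPY at EC10 then isoproterenol at EC100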
# S1P4 antag: human S1P4 receptor antagonism. inhibition, % at 4.98 µM. O95977. hit rate 0.26% among 220,000. S1P4-expressing cells, antagonist mode, reporter read-out; in the data active = inhibition above about 29%
# S1P4 antag conf: confirmation of human S1P4 receptor antagonists | hit rate 71% among 520 | S1P4-expressing cell line, antagonist mode, reporter read-out | inhibition, % at 4.98 µM | shares compounds with S1P4 antag; in the data active = inhibition above about 30%
# S1P1 antagonist: counter-screen for S1P4 antagonists: antagonists of human S1P1; AID 1564; inhibition, % at 4.98 µM; hit rate 37% among 520; cell-based S1P1 antagonist counterscreen, inhibition; shares compounds with S1P4 antag; in the data active = inhibition above about 40%;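 also: receptor stimulated with S1P near its EC80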
# Numbers stand for hits; n = inactive; x = no result shown. Most compounds without a hit are left out; they make up all but 2.4% or so of the library.
SMILES,S1P4 ag,NPY Y1 blocker,NPY-Y2 PAM-ag,NPY Y2 blocker,NPY-Y1 PAM-ag,S1P4 antag,S1P4 antag conf,S1P1 antagonist
Cc1cccc2cc3c(nc12)SC(=NCC1CCCO1)N(Cc1ccco1)C3 (configuration not stated),n,n,n,n,n,56.3,n,47.4
O=c1/c(=C/c2ccc([N+](=O)[O-])cc2)sc2n1CCCN=2,n,n,n,n,n,34.0,n,n
CN1C(=O)/C(=C\C(=O)c2cccs2)c2ccccc21,n,n,n,x,n,40,97,45
CCN(CC)c1ccc(/C=c2\sc3nc4ccccc4n3c2=O)c(O)c1,n,n,n,x,n,37,n,n
CC(C)(C)c1ccc(-n2nc(C#N)c(Cl)cc2=O)cc1,n,n,61,x,67,110,120,49
COc1cccc(N2CCN(c3ncnc4c3[nH]c3ccccc34)CC2C)c1 (configuration not stated),n,n,n,n,n,n,x,x
O=C1CC(N2CCc3ccccc32)C(=O)N1c1ccccc1 (configuration not stated),n,x,n,x,n,n,x,x
CCOc1ccc(CC(C(N)=O)C(N)=O)cc1,n,n,n,x,n,n,x,x
O=C(Oc1cccc(/C=N/Nc2nc(Nc3ccccc3)nc(N3CCOCC3)n2)c1)c1ccco1,n,n,n,n,n,37.9,70.3,47.6
COCCN=C1Sc2nc3c(C)cccc3cc2CN1Cc1ccco1,n,n,n,n,n,50.8,n,n
Cc1occc1C(=O)N/N=C/C1=C(N2CCOCC2)C(=C\c2ccc(Cl)cc2Cl)/CC1,n,n,n,n,n,n,x,x
CCOc1ccc(CN2CCN(CC(O)Cn3c4ccccc4c4ccccc43)CC2)cc1 (configuration not stated),n,n,n,n,n,42,71,83
CCn1c(SCC(=O)N/N=C/c2ccc(C)o2)nnc1-c1ccc(C(C)(C)C)cc1,n,n,n,n,n,n,x,x
COc1ccc(C(=O)c2ccc(Cl)cc2)cc1,n,n,n,n,n,n,x,x
O=C1/C(=C/c2ccc(N3CCOCC3)o2)SC(=Nc2ccccc2)N1CCc1c[nH]c2ccccc12,n,n,n,n,n,46,64,46
CSc1ccccc1NC(=O)C(=O)c1c[nH]c2ccccc12,n,n,n,x,n,45,n,47
COc1cc(C(=O)Nc2ccncc2)cc(OC)c1OC,n,n,n,n,n,n,x,x
Cc1cc(N(C)C)c(C#N)c(NCc2ccccc2)n1,n,n,n,n,n,34.6,n,n
CCN(CC)c1ccc(CNc2nc3ccccc3n2CCN2CCOCC2)cc1,n,n,n,x,n,n,x,x
Cc1cc(C)n(-c2cc(N3CCN(S(=O)(=O)c4ccc(Cl)cc4)CC3)ccc2[N+](=O)[O-])n1,n,n,n,n,n,60.1,n,n
CCCCc1ccc(/C=C2\C(=O)c3ccccc3C(O)=C2C(=O)OCC)cc1,n,n,n,n,n,35.6,68.0,n
CN(C(=O)CSc1nc2c(c(=O)[nH]1)CCCC2)C1CCCCC1,n,n,n,n,n,n,x,x
C/C(O)=C/c1nc2ccccc2[nH]c1=O,n,n,n,n,n,n,x,x
Cc1ccc(Cn2ncc3c(N4CCOCC4)ncnc32)cc1,n,n,n,n,n,n,x,x
N#CC1=C(N)Oc2n[nH]c(-c3cccs3)c2C1c1ccco1 (configuration not stated),n,n,n,n,n,n,x,x
SMILES,S1P4 ag,NPY Y1 blocker,NPY-Y2 PAM-ag,NPY Y2 blocker,NPY-Y1 PAM-ag,S1P4 antag,S1P4 antag conf,S1P1 antagonist
O=C(O)CCCNS(=O)(=O)c1cccc2nsnc12,n,n,n,n,n,n,x,x
O=C(CN1CCN(S(=O)(=O)c2ccccc2)CC1)Nc1ccc2c(c1)CCC2,n,n,n,n,n,n,x,x
COc1ccc(N2CCN(C(=O)c3ccc4c(c3)OCO4)CC2)cc1,n,n,n,n,n,n,x,x
O=S(=O)(C/C(=C/CO)S(=O)(=O)c1ccccc1)c1ccccc1,n,n,n,n,n,40,87,n
COC(=O)CN(C)C(=O)CC1C(=O)NCCN1CC(C)(C)C (configuration not stated),n,n,n,x,n,n,x,x
Cc1cc2oc(=O)cc(CN3CCN(S(=O)(=O)/C=C/c4ccccc4)CC3)c2cc1C,n,n,n,n,n,n,x,x
